The values below come from PubChem BioAssay AID2295 (NMMLSC, 2010).

The source made the active and inactive calls.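 How the source made its calls: active means EC50 of 30 microM or lower, as activator or inhibitor; inactive means the rest.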

The target of this assay is Regulator of G-protein signaling 4 (Homo sapiens) (UniProt P49798). As to the kind of experiment: small molecules altering RGS4 interaction with Galphao – biochemical, multiplexed bead flow cytometry, SAR compounds, SAR follow-up (AID 2295). The conditions noted are these: bead-based flow cytometry, RGS4-AF488 Galphao binding; for Ki: measured here: Ki calculated from EC50. In short, it runs like this:
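Material: streptavidin bead-bound biotinylated RGS4, multiplexed bead sets; Detection: flow cytometry, median green (AlexaFluor488) fluorescence per bead set; Read-out basis: % response, EC50 and Ki (Kd 40 nM); Incubation: 30-90 min incubation at room temperature; Compound: 9 points, threefold dilution steps; Probe or stimulus: AlexaFluor488-labeled Galphao-GDP-AlF4 probe, 7 nM final.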

Chain of Regulator of G-protein signaling 4 (Homo sapiens) (P49798 whole entry, looked up): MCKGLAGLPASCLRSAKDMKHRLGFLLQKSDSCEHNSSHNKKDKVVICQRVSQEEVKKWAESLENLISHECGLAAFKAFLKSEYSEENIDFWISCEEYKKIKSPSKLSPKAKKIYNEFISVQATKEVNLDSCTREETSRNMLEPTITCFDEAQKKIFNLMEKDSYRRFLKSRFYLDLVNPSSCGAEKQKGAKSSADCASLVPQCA

As for `O=C(COc1ccccc1C(=O)N/N=C/c1ccc(O)c(O)c1)N/N=C/c1ccc(O)c(O)c1`, the Ki was 140 nM.
On the same count and under the same terms, for `O=C1C(Cl)=C(N2CCCCC2)C(=O)C(Cl)=C1c1cnc(N2CCCCC2)s1` the value was 230 nM; for `O=c1c2ccccc2sn1-c1ccc(S(=O)(=O)N2CCCC2)cc1`, 270 nM.
`CCN(CC)S(=O)(=O)c1cccc(C(=O)N/N=C/c2ccc(O)c(O)c2O)c1`: the Ki is 540 nM.
`Cc1cccc(N2CCN(C(=O)Cn3sc4nc(C)cc(C)c4c3=O)CC2C)c1` (stereo not drawn): the EC50 is > 30000 nM (inactive).
For `Cc1[nH]n(-c2ccccc2)c(=S)c1C=Nc1cccc([N+](=O)[O-])c1`, the Ki is 9370 nM.
On the same count and under the same terms, for `Cc1cccc(N2CCN(C(=O)COc3nsc4nc(C)cc(C)c34)CC2C)c1` (stereo not drawn) the value was 5830 nM.
On to `NS(=O)(=O)c1ccc(N/N=C/c2ccc(O)c(O)c2O)c([N+](=O)[O-])c1`, for which the EC50 is 1200 nM and the Ki is 1020 nM.
On to `O=C(NCCCN1CCOCC1)c1sc2cc([N+](=O)[O-])ccc2c1Cl`, for which the Ki was 8570 nM.
Consider `COc1ccc(C2=CC(=O)C=CC2=O)cc1`, for which the Ki was 490 nM.
Regarding `Cc1cc(Cl)ccc1N=c1ssnc1Cl`, the Ki is 260 nM.
The same measure, in the same setting: for `CCOC(=O)c1sc(NC(=O)CSc2nnc(Cc3ccccc3)o2)c(C#N)c1C` the value was 6680 nM.
Consider `CC(NC(=O)c1sc2cc([N+](=O)[O-])ccc2c1Cl)C(C)(C)C` (stereo not drawn), for which the EC50 was > 30000 nM (inactive).
As for `O=c1c2ccccc2sn1-c1ccccc1`, the Ki is 110 nM.
On the same count and under the same terms, for `CCC(=O)NC(c1ccc(C)cc1)c1cc([N+](=O)[O-])c2cccnc2c1O` (stereo not drawn) the value was 5620 nM; for `CCN(CC)S(=O)(=O)c1cccc(-c2n[nH]c(=S)n2/N=C/c2ccc(C(=O)OC)cc2)c1`, 8200 nM; for `CN=c1scc(C)n1/N=C/c1ccc(O)c(O)c1O`, 1460 nM.
For the compound `CC(=O)OCCCNc1cc(Sc2nc3ccccc3s2)c2nonc2c1[N+](=O)[O-]`, the EC50 was > 30000 nM (inactive).
Take `O=C(Cc1csc(N2CCOCC2)n1)N/N=C/c1ccc(O)c(O)c1O`: the Ki was 940 nM.
Turning to `Cc1[nH]n(-c2ccccc2)c(=S)c1C=NCCCN=Cc1c(C)[nH]n(-c2ccccc2)c1=S`, the EC50 is > 30000 nM (inactive).
As for `CCN=c1scc(C)n1/N=C/c1ccc(O)c(O)c1O`, the Ki was 3000 nM.
Turning to `CN1CCN(C2=C(Cl)C(=O)C(c3cnc(N4CCCCC4)s3)=C(Cl)C2=O)CC1`, the Ki is 290 nM.

By Ki is commonly meant a measure of affinity in units of concentration, obtained from inhibition or displacement. One may read the EC50 as the concentration that produces a half-maximal response.
